From PubChem BioAssay
Ecoli tolC: growth inhibitors of E. coli BW25113 tolC mutant | OD615 | growth inhibition, % at 10 µM (by protocol) | 65,000 compounds, 2.2% hits;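 active = growth inhibition at or above a cutoff equal to the mean over every tested compound plus 3 SD, cut at about 60% in these data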;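 note: growth measured after 20 h incubation at 37 °C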
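signal = optical density read at 615 nm | test system = E. coli ΔtolC::kan strain BW25113 | timing = 20 h compound exposure of bacteria at 37 °C | buffer or medium = LB medium plus 50 µg/mL kanamycin | compound dosing = 10 µM final, single dose | evaluation = % inhibition of E. coli growth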
PostGolgi ctrl: growth of the yeast control strain, post-Golgi counter-screen. AID 738. 98,000 compounds, 5% hits. inhibition, % at 10 µM. efflux-deficient yeast background strain, growth absorbance A615, 16 h
E coli WT exp: blocks growth of wild type E. coli BW25113. OD600 absorbance. growth inhibition, % at 100 µM. 98,000 compounds, 0.15% hits;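 active = growth inhibition above about 50% at one test dose, limit read from the data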;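 note: growth measured after 20 h incubation at 37 °C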
PostGolgi yeast: growth inhibition of a yeast mutant, post-Golgi transport screen; post-Golgi transport phenotypic cell assay; 98,000 compounds, 0.9% hits; inhibition, % at 10 µM;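 note: yeast cells grown in 1536-well plates; yeast grown about 18 h at 30C before absorbance read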
* marks the source's active call; other numbers are inactive results. This is a sample that favours compounds with a hit; in the whole collection about 6.3% have one here. Cut-off read from the data, not from the text of the source, unless noted: active = inhibition above about 30%; inactive = the rest.

How did CCc1cc(/C(Cc2ccccn2)=N\O)c(O)cc1O do in these assays?
PostGolgi ctrl: 3; E coli WT exp: 5; PostGolgi yeast: 1

Results for Cc1ccc(N=Cc2cc(C)n(C3CCCC3)c2C)cc1 ?
PostGolgi ctrl: 5; E coli WT exp: -6; PostGolgi yeast: 0

Results for Cc1cccc(N(CC(=O)N/N=C/c2cc([N+](=O)[O-])ccc2Cl)S(C)(=O)=O)c1C ?
PostGolgi ctrl: -1; E coli WT exp: -1; PostGolgi yeast: 2

What do the screens show for `O=c1c2ccccc2nnn1CSc1nnc(COc2ccc(Cl)cc2)n1Cc1ccco1`?
Ecoli tolC: 8; PostGolgi ctrl: 82*; E coli WT exp: -2; PostGolgi yeast: 103*

Results for CC1CCCN(c2ncnc3c2cnn3-c2ccccc2)C1 (stereo unspecified) ?
Ecoli tolC: 59

How did O=C(c1ccccc1)C(CCC(CN1CCOCC1)C(=O)c1ccccc1)CN1CCOCC1 (stereo unspecified) do in these assays?
Ecoli tolC: 13; PostGolgi ctrl: 41*; E coli WT exp: 8; PostGolgi yeast: -1

Results for C/C(CC1CC2=C(CC1(C)C)C(C)(C)CCC2)=N\NC(N)=S (stereo unspecified) ?
PostGolgi ctrl: 80*; E coli WT exp: -1; PostGolgi yeast: 104*

How did CC1CN(Cc2ccc(Cl)cc2Cl)CC(C)O1 (stereo unspecified) do in these assays?
PostGolgi ctrl: 5; E coli WT exp: 16; PostGolgi yeast: -19

What do the screens show for `Cn1nnnc1SCc1nnc(-c2ccccc2Br)o1`?
PostGolgi ctrl: -1; E coli WT exp: 1; PostGolgi yeast: -2

Results for O=C(c1cnn2c(C(F)F)cc(C3CC3)nc12)N1CCc2ccccc2C1 ?
Ecoli tolC: 38; PostGolgi ctrl: 8; E coli WT exp: 7; PostGolgi yeast: -2

Results for COCCCNC(CC(=O)Nc1ccccc1C(=O)OC)C(=O)O (stereo unspecified) ?
Ecoli tolC: -9

Results for COc1ccc(Cn2nnnc2C(C(C)C)N2CCc3ccccc32)cc1 (stereo unspecified) ?
Ecoli tolC: 73*; PostGolgi ctrl: 28; E coli WT exp: -4; PostGolgi yeast: -1

How did O=C(Nc1ccn(Cc2c(F)c(F)c(F)c(F)c2F)n1)c1ccc(COc2ccccc2Cl)cc1 do in these assays?
PostGolgi ctrl: 0; E coli WT exp: -5; PostGolgi yeast: 0

What do the screens show for `COC(=O)c1ccc(CSc2nc3ccccc3[nH]2)o1`?
PostGolgi ctrl: 8; E coli WT exp: 14; PostGolgi yeast: -7

How did CCCCOC(=O)n1c(SCC(=O)N(CC)CC)nc2ccccc21 do in these assays?
Ecoli tolC: 41; PostGolgi ctrl: 31*; E coli WT exp: 9; PostGolgi yeast: -6

What do the screens show for `c1ccc(C(CN2CCOCC2)c2ccccc2)cc1`?
Ecoli tolC: -3; PostGolgi ctrl: 9; E coli WT exp: 1; PostGolgi yeast: -4

How did C=C(C)CN1C(=O)C(O)(CC(=O)c2ccc3c(c2)OCCO3)c2ccccc21 (stereo unspecified) do in these assays?
Ecoli tolC: 16; PostGolgi ctrl: 41*; E coli WT exp: 3; PostGolgi yeast: -10

What do the screens show for `CCCCCNC(=O)c1ccc2c(=O)[nH]c3c(C(=O)NCC4CCCO4)sc(=S)n3c2c1` (stereo unspecified)?
Ecoli tolC: 100*; PostGolgi ctrl: 6; E coli WT exp: -5; PostGolgi yeast: -1

Results for Cn1c(=O)[nH]c(=O)c2c1nc(N1CCOCC1)n2CCSc1ncccn1 ?
Ecoli tolC: -26

What do the screens show for `CCOc1ccc(C(C)=O)cc1COc1ccc(-n2cnnn2)cc1`?
Ecoli tolC: 6; PostGolgi ctrl: 1; E coli WT exp: -11; PostGolgi yeast: -3

How did O=C(Nc1ccc2nc(-c3cccs3)[nH]c2c1)c1ccco1 do in these assays?
Ecoli tolC: 90*; PostGolgi ctrl: 0; E coli WT exp: -2; PostGolgi yeast: 3

How did CCOC(=O)c1ccc(NC(=O)CSc2nc(SC)ns2)cc1 do in these assays?
Ecoli tolC: 100*; PostGolgi ctrl: 5; E coli WT exp: 22; PostGolgi yeast: 0

How did O=C(c1cc(-c2cccs2)on1)N1CCN(c2ccccc2)CC1 do in these assays?
Ecoli tolC: 56; PostGolgi ctrl: 14; E coli WT exp: -9; PostGolgi yeast: 5

Results for CCCOC(=O)c1ccc(Oc2cn[nH]c2-c2ccc(OCC)cc2O)cc1 ?
Ecoli tolC: 70*; PostGolgi ctrl: 0; E coli WT exp: 11; PostGolgi yeast: 2

What do the screens show for `CC(C)NC(=O)CN(C(=O)CCC(=O)Nc1ccccn1)c1ccc(F)c(Cl)c1`?
Ecoli tolC: -10; PostGolgi ctrl: 3; E coli WT exp: 1; PostGolgi yeast: 2
